Bioassay records deposited in PubChem BioAssay by several laboratories.
Many of the other results were omitted from the sample, so hits are more common in it than they were.
AP ELISA ortho – orthogonal test for alternative complement pathway inhibitors | Human serum alternative complement pathway, LPS-coated ELISA, C3 deposition; tested in compound mixtures | inhibition, % at 5 µM | actives 0.08% (n = 62,000) | AID 1235;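 active means inhibition above 30% in each of the two pooled mixtures holding the compound, so the lower value exceeds 30%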;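 further: 0% = serum in Mg-EGTA without compound and 100% = EDTA serum blank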
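Medium: diluted human serum in Mg2+-EGTA GVB++. Assay system: human serum complement alternative pathway, C3 deposition onto LPS. Also added: Plate-bound LPS. Technique: Anti-C3 ELISA, OD 450 nm. Measure: percent inhibition. Incubation: 1 h at 37 °C. Dosing: 5 µM each compound, pools of ten, 50 µM per pool.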
Ec RNAP inh – inhibitors of Escherichia coli RNA polymerase. P0A8V2. E. coli RNA polymerase, fluorescence transcription assay. inhibition, %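 (tested at 10 µM)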. actives 0.2% (n = 62,000). AID 559; in the data active means inhibition above about 20%;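 further: 0% = enzyme without compound and 100% = no enzyme blank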
hDAT+cocaine – human DAT dopamine uptake with cocaine, either direction | B-score at 10 µM | actives 1.3% (n = 110,000) | LLC-PK1 hDAT cells, [14C]-dopamine uptake with cocaine IC80; actives deviate in either direction | Q01959;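 active means Z score or B-score, a plate-position-corrected score, falls beyond the plate's 99.7% confidence bounds, in either direction; inactive means both scores lie inside the 99.7% bounds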;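 further: scored against the spread of the other compound wells on the same plate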
D1 allo mod – allosterically modulates the human D1 dopamine receptor | HEK293 D1, CRE-luciferase, dopamine EC30 potentiation; actives deviate in either direction | B-score at 10 µM | actives 5.9% (n = 58,000);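 active means luminescence count or its row- and column-corrected plate score outside the 99.7% band of the plate's sample wells, on either side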
Target sequence (P21728 whole entry, looked up): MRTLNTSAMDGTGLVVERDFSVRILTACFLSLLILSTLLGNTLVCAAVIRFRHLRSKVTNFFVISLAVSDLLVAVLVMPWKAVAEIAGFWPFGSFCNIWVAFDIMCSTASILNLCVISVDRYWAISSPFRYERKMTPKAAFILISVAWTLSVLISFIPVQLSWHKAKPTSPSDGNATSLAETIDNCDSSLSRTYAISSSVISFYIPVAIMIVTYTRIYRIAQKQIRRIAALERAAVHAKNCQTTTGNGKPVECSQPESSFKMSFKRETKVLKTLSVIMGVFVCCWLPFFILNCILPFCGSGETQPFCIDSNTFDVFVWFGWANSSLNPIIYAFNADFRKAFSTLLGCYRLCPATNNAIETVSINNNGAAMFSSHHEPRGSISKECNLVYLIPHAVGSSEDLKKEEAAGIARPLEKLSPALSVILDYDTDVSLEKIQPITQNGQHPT
HEK293 NFkB inh – lowers PMA/ionomycin-induced NF-kB signal in HEK293 cells; AID 465; HEK-293 NF-kB luciferase reporter, luminescence; inhibition, % at 3 µM; actives 0.21% (n = 62,000);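 active means inhibition above the mean of all tested compounds plus 3 SD, cut at about 40% in these data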;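 further: 0% = stimulated DMSO wells and 100% = 10 µM reference inhibitor 5653914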
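Timing: 1 h pretreatment, 16 h stimulation, 37 °C; system: HEK-293 cells with stable firefly luciferase reporter driven by four HIV NF-kB elements; doses: 3 µM once, 0.30% DMSO; measured by: luciferase luminescence; control set: DMSO and 10 µM reference inhibitor; repeats: single test; reagent: PMA plus ionomycin mix as NF-kB-activating stimulus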
* = called active by the depositor; · = no result given.

SMILES	AP ELISA ortho	Ec RNAP inh	hDAT+cocaine	D1 allo mod	HEK293 NFkB inh
COc1ccccc1NC(=O)Cn1cnc2sc(C(=O)NCc3ccco3)c(C)c2c1=O	-3	5	1.9*	-0.21	26
Cc1ccc(S(=O)(=O)N2CCCC2c2nc3ccccc3s2)cc1 (stereo unspecified)	·	·	-1.3	·	·
N#Cc1c(NC(=O)CSc2ncn[nH]2)sc2c1CCCCC2	9	6	0.3	-4.6*	54*
Cc1cc2ncn(C(=O)c3c(-c4c(Cl)cccc4Cl)noc3C)c2cc1C	8	9	0.15	-0.98	6
CC(C)N1CC(O)=C(c2nc3ccccc3c(=O)[nH]2)C1=N	·	·	1.3*	·	·
CC(=O)NC(C)C(c1cccs1)N1CCN(c2ccccc2)CC1 (stereo unspecified)	11	1	-0.79	-0.95*	4
COc1ccc(CNC(=O)C2CCCN2S(=O)(=O)c2ccccc2)cc1 (stereo unspecified)	13	7	0.81	·	21
COC(=O)CSC1=C(C#N)C(c2cccc(F)c2)CC(=O)N1 (stereo unspecified)	4	4	-0.32	0.16	2
O=C1C2Sc3[nH]c(=O)sc3C(c3ccccc3)C2C(=O)N1c1ccc(Cl)cc1 (stereo unspecified)	·	·	0.25	·	·
CCc1nc(OCCN(CC)CC)c2oc3ccccc3c2n1	13	·	-1.4	2	3
O=S(=O)(Nc1ccc(O)c(CN2CCCCC2)c1)c1ccccc1	-3	-1	1.6*	0.035	15
COc1ccccc1OCC(=O)c1[nH]c(C)c(C(C)=O)c1C	-7	3	1.2	-0.12	26
CN(C)c1ccc(C(=O)Nc2nc3c(s2)CCCC3)cc1	8	1	-0.62	-6*	-52
O=C(CSc1ncn[nH]1)NCCC(c1ccccc1)c1ccccc1	·	·	-0.88	·	·
CCOC(=O)C1CCN(CC(=O)Nc2c(C(=O)OC)[nH]c3ccc(Cl)cc23)CC1	10	5	0.72	0.23	16
O=C(c1cc(-c2cccc(O)c2)on1)N1CCOCC1	21	-8	-0.35	-5*	18
CCCCOC(=O)CSc1nnc(N)s1	-14	4	-2.4*	-0.12	-8
O=C(CNCC1CCCO1)N1CCCc2ccccc21 (stereo unspecified)	11	4	-0.69	-0.5	13
COc1cccc(N2C(=O)C(CC(=O)Nc3ccccc3)N(C3CCCCC3)C2=O)c1 (stereo unspecified)	8	6	0.52	-7.4*	16
CCN(CCO)C(=O)C12CCC(C)(C(=O)C1)C2(C)C (stereo unspecified)	10	1	1.4	0.6	4
O=C(NCCO)c1ccccc1O	·	·	-9.9*	·	·
Cc1ccc(S(=O)(=O)N2CCOCC2)cc1NC(=O)COC(=O)CSc1ccc(Br)cc1C	·	·	-2.1	·	·
Cc1cc(NC(=O)CSc2nc3ccccc3c(=O)n2Cc2ccccc2)no1	-3	·	-8.2*	3	8
COc1ccc(OCC2CNC(=O)O2)cc1 (stereo unspecified)	-2	6	·	·	-3
C=CCNC(=O)C1CC2Cn3c(nc4cc5ccccc5cc43)C2N1C (stereo unspecified)	·	·	0.41	·	·
SMILES	AP ELISA ortho	Ec RNAP inh	hDAT+cocaine	D1 allo mod	HEK293 NFkB inh
COCCn1c(C)cc(C(=O)CSc2n[nH]c(N)n2)c1C	9	13	0.5	·	9
O=S1(=O)C=C(Sc2nc3cc(Cl)ccc3o2)c2ccccc21	18	40*	-1	-2.3*	32
CCCN1CCN(CCCNC(=O)c2cc3c(=O)n(C)c4ccccc4c3n2C)CC1	3	9	-0.31	-0.0064	16
CO/N=C/C(C#N)c1ncc(C(F)(F)F)cc1Cl (stereo unspecified)	·	·	-2.5*	·	·
Cc1ccc2nc3c(cc(C(N)=S)c(=N)n3CCCOC(C)C)c(=O)n2c1	7	3	0.87	0.57	4
C=CCc1c(C)nc(SC)nc1Nc1ccccc1	·	·	0.81	·	·
COc1ccc(-n2ncc3c(NC(C)C)ncnc32)cc1	5	4	1.1	-4	-16
COc1ccccc1-c1cc(C(=O)NC(C)C)no1	17	5	0.0071	-3.2*	-7
COc1ccc(CCNc2oc(-c3ccccc3OC)nc2C#N)cc1OC	-1	-3	4.6*	3.1	24
CC(=O)c1cccc(-n2nnnc2SCC(=O)Nc2cccc(NC(=O)c3ccco3)c2)c1	-4	7	0.028	0.026	8
O=C(O)C1CCCCC1C(=O)NCCc1c[nH]c2ccccc12 (stereo unspecified)	5	0	-0.96	-5.1*	23
CCCc1nc(SCC(N)=O)[nH]c(=O)c1CC	8	7	-1.4	-2.8*	15
O=C(NCC(c1ccc(F)cc1)N1CCOCC1)c1ccc(Br)o1 (stereo unspecified)	4	11	-0.5	0.0043	4
COc1cc(-c2nn3c(COc4ccccc4)nnc3s2)cc(OC)c1OC	·	2	0.5	·	·
O=c1c(-c2ccc(O)cc2)coc2cc(OC3OC(CO)C(O)C(O)C3O)ccc12 (stereo unspecified)	·	·	-0.92	·	·
Cn1c(SCc2c(F)cccc2Cl)nnc1-c1cccs1	-5	-7	2.3*	0.19	-9
O=C(COC(=O)c1ccccn1)NCCCc1ccccc1	-1	·	-0.35	0.051	15
CCCOC(=O)c1ccc(OCC(O)CN2C(=O)NC(C)(C)C2=O)cc1 (stereo unspecified)	-14	5	-0.03	·	-1
CC(=Nc1ccc(C)cc1)c1sc2ccccc2c1O	·	·	-1.1	·	·
CC(C)(C)OC(=O)CNC(=O)c1[nH]cnc1C(=O)N[C@@H](CCCCNC(=O)OC(C)(C)C)C(=O)OC(C)(C)C	·	·	2.8*	·	·
Clc1ccc(-n2ncc3c(N4CCCCCC4)ncnc32)cc1	16	6	-0.046	-8.6*	48*
COc1ccc(-c2cc(C(F)(F)F)nc(SCC(=O)Nc3cc(C)on3)n2)cc1OC	-5	5	-0.34	24*	6
Cc1cc(NC(=O)c2ccc3c(c2)OCCO3)no1	12	5	-0.36	-6.4*	19
CCOC(=O)c1ccc(NC(=S)Nc2ccccn2)cc1	·	·	1.3	·	·
CCOC(=O)N1CCC(N2C(=O)c3ccccc3C2Nc2ccc3c(c2)OCCO3)CC1 (stereo unspecified)	17	2	-0.57	-3.1*	11
SMILES	AP ELISA ortho	Ec RNAP inh	hDAT+cocaine	D1 allo mod	HEK293 NFkB inh
COC(=O)c1c(-c2cccc3ccccc23)csc1NC(=O)Cc1ccc(OC)c(OC)c1	·	·	-0.2	·	·
CCCn1c(SCC(=O)N2CCCc3ccccc32)nc2c1c(=O)n(C)c(=O)n2C	25	-1	·	4.2*	9
CCS(=O)(=O)n1nc(-c2ccc(Cl)cc2)nc1SC	·	·	-0.26	·	·
COc1ccc(C)cc1-n1nnnc1SCc1cc(=O)n2cc(C)ccc2n1	3	6	0.062	·	14
c1cnn(-c2nc(N3CCOCC3)nc(N3CCOCC3)n2)c1	-1	-12	-1.4	2.9	-2
CCn1c(=O)cc(OCC(=O)Nc2ccccc2C#N)c2ccccc21	11	2	0.078	-1.2	-4
CCCCOC(=O)CSc1nc2c(c(=O)[nH]c(=O)n2C)n1C/C=C(\C)Cl	10	2	0.23	-0.49	7
